From ChEMBL document CHEMBL2321753, “Synthesis and biological evaluation of radioiodinated quinacrine-based derivatives for SPECT imaging of Aβ plaques” (Eur J Med Chem, 2013)

How the values were obtained:
Format in all cases: ADME, organism-based
Heart [1] = assay: Biodistribution in ddY mouse heart at 0.1 to 0.4 uCi, iv after 60 mins by gamma counting; settings: in vivo, 1 h
In short: (§1)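 [125I]ligand (0.1–0.4 µCi) in 100 µL PBS (pH 7.4) containing 30 µL DMSO, injected into the tail vein of ddY mice (5 weeks, 22–25 g). Mice sacrificed at 2, 10, 30 and 60 min. Organs removed, weighed and gamma-counted. Values are % injected dose per gram, except stomach as % dose per organ. Mean (SD) of 3–6 mice per time point.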

Lung [2] = assay: Biodistribution in ddY mouse lung at 0.1 to 0.4 uCi, iv after 60 mins by gamma counting; settings: in vivo, 1 h; in short: as §1
Blood [3] = assay: Biodistribution in ddY mouse blood at 0.1 to 0.4 uCi, iv after 60 mins by gamma counting; settings: in vivo, 1 h; in short: as §1
Spleen [4] = assay: Biodistribution in ddY mouse spleen at 0.1 to 0.4 uCi, iv after 10 mins by gamma counting; settings: in vivo; in short: as §1
Intestine [5] = assay: Biodistribution in ddY mouse intestine at 0.1 to 0.4 uCi, iv after 10 mins by gamma counting; settings: in vivo; in short: as §1
Stomach [6] = assay: Biodistribution in ddY mouse stomach assessed per organ at 0.1 to 0.4 uCi, iv after 60 mins by gamma counting; settings: in vivo, 1 h; in short: as §1
Kidney [7] = assay: Biodistribution in ddY mouse kidney at 0.1 to 0.4 uCi, iv after 30 mins by gamma counting; settings: in vivo, 0.5 h; in short: as §1
Lung [8] = assay: Biodistribution in ddY mouse lung at 0.1 to 0.4 uCi, iv after 10 mins by gamma counting; settings: in vivo; in short: as §1
Pancreas [9] = assay: Biodistribution in ddY mouse pancreas at 0.1 to 0.4 uCi, iv after 10 mins by gamma counting; settings: in vivo; in short: as §1
Kidney [10] = assay: Biodistribution in ddY mouse kidney at 0.1 to 0.4 uCi, iv after 2 mins by gamma counting; settings: in vivo; in short: as §1
Intestine [11] = assay: Biodistribution in ddY mouse intestine at 0.1 to 0.4 uCi, iv after 60 mins by gamma counting; settings: in vivo, 1 h; in short: as §1
Heart [12] = assay: Biodistribution in ddY mouse heart at 0.1 to 0.4 uCi, iv after 10 mins by gamma counting; settings: in vivo; in short: as §1
Spleen [13] = assay: Biodistribution in ddY mouse spleen at 0.1 to 0.4 uCi, iv after 2 mins by gamma counting; settings: in vivo; in short: as §1
Pancreas [14] = assay: Biodistribution in ddY mouse pancreas at 0.1 to 0.4 uCi, iv after 30 mins by gamma counting; settings: in vivo, 0.5 h; in short: as §1
Brain [15] = assay: Biodistribution in ddY mouse brain at 0.1 to 0.4 uCi, iv after 60 mins by gamma counting; settings: in vivo, 1 h; in short: as §1
Intestine [16] = assay: Biodistribution in ddY mouse intestine at 0.1 to 0.4 uCi, iv after 30 mins by gamma counting; settings: in vivo, 0.5 h; in short: as §1
Intestine [17] = assay: Biodistribution in ddY mouse intestine at 0.1 to 0.4 uCi, iv after 2 mins by gamma counting; settings: in vivo; in short: as §1
Stomach [18] = assay: Biodistribution in ddY mouse stomach assessed per organ at 0.1 to 0.4 uCi, iv after 30 mins by gamma counting; settings: in vivo, 0.5 h; in short: as §1
Liver [19] = assay: Biodistribution in ddY mouse liver at 0.1 to 0.4 uCi, iv after 30 mins by gamma counting; settings: in vivo, 0.5 h; in short: as §1
Stomach [20] = assay: Biodistribution in ddY mouse stomach assessed per organ at 0.1 to 0.4 uCi, iv after 10 mins by gamma counting; settings: in vivo; in short: as §1
Brain [21] = assay: Ratio of drug level in brain after 2 mins to brain after 60 mins in ddY mouse brain at 0.1 to 0.4 uCi, iv; settings: in vivo
In short: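 ddY mice (5 weeks, 22–25 g) given [125I]ligand (0.1–0.4 µCi) iv in PBS/DMSO. Brain radioactivity (% dose/g) measured by gamma counting at 2 and 60 min, and the 2 min/60 min ratio taken as a washout index.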

Blood [22] = assay: Biodistribution in ddY mouse blood at 0.1 to 0.4 uCi, iv after 30 mins by gamma counting; settings: in vivo, 0.5 h; in short: as §1
Blood [23] = assay: Biodistribution in ddY mouse blood at 0.1 to 0.4 uCi, iv after 2 mins by gamma counting; settings: in vivo; in short: as §1
Pancreas [24] = assay: Biodistribution in ddY mouse pancreas at 0.1 to 0.4 uCi, iv after 60 mins by gamma counting; settings: in vivo, 1 h; in short: as §1
Lung [25] = assay: Biodistribution in ddY mouse lung at 0.1 to 0.4 uCi, iv after 30 mins by gamma counting; settings: in vivo, 0.5 h; in short: as §1
Spleen [26] = assay: Biodistribution in ddY mouse spleen at 0.1 to 0.4 uCi, iv after 60 mins by gamma counting; settings: in vivo, 1 h; in short: as §1
Liver [27] = assay: Biodistribution in ddY mouse liver at 0.1 to 0.4 uCi, iv after 10 mins by gamma counting; settings: in vivo; in short: as §1
Stomach [28] = assay: Biodistribution in ddY mouse stomach assessed per organ at 0.1 to 0.4 uCi, iv after 2 mins by gamma counting; settings: in vivo; in short: as §1
Kidney [29] = assay: Biodistribution in ddY mouse kidney at 0.1 to 0.4 uCi, iv after 60 mins by gamma counting; settings: in vivo, 1 h; in short: as §1
Brain [30] = assay: Biodistribution in ddY mouse brain at 0.1 to 0.4 uCi, iv after 2 mins by gamma counting; settings: in vivo; in short: as §1
Lung [31] = assay: Biodistribution in ddY mouse lung at 0.1 to 0.4 uCi, iv after 2 mins by gamma counting; settings: in vivo; in short: as §1
Liver [32] = assay: Biodistribution in ddY mouse liver at 0.1 to 0.4 uCi, iv after 2 mins by gamma counting; settings: in vivo; in short: as §1
Heart [33] = assay: Biodistribution in ddY mouse heart at 0.1 to 0.4 uCi, iv after 30 mins by gamma counting; settings: in vivo, 0.5 h; in short: as §1
Pancreas [34] = assay: Biodistribution in ddY mouse pancreas at 0.1 to 0.4 uCi, iv after 2 mins by gamma counting; settings: in vivo; in short: as §1
Kidney [35] = assay: Biodistribution in ddY mouse kidney at 0.1 to 0.4 uCi, iv after 10 mins by gamma counting; settings: in vivo; in short: as §1
Brain [36] = assay: Biodistribution in ddY mouse brain at 0.1 to 0.4 uCi, iv after 10 mins by gamma counting; settings: in vivo; in short: as §1
Brain [37] = assay: Biodistribution in ddY mouse brain at 0.1 to 0.4 uCi, iv after 30 mins by gamma counting; settings: in vivo, 0.5 h; in short: as §1
Spleen [38] = assay: Biodistribution in ddY mouse spleen at 0.1 to 0.4 uCi, iv after 30 mins by gamma counting; settings: in vivo, 0.5 h; in short: as §1
Blood [39] = assay: Biodistribution in ddY mouse blood at 0.1 to 0.4 uCi, iv after 10 mins by gamma counting; settings: in vivo; in short: as §1
Liver [40] = assay: Biodistribution in ddY mouse liver at 0.1 to 0.4 uCi, iv after 60 mins by gamma counting; settings: in vivo, 1 h; in short: as §1
Heart [41] = assay: Biodistribution in ddY mouse heart at 0.1 to 0.4 uCi, iv after 2 mins by gamma counting; settings: in vivo; in short: as §1

- Drug uptake (Heart [1]): 1.1 % ID/g
- Drug uptake (Lung [2]): 2.04 % ID/g
- Drug uptake (Blood [3]): 1.77 % ID/g
- Drug uptake (Spleen [4]): 2.12 % ID/g
- Drug uptake (Intestine [5]): 6.41 % ID/g
- Drug uptake (Stomach [6]): 4.36 %ID
- Drug uptake (Kidney [7]): 4.41 % ID/g
- Drug uptake (Lung [8]): 3.37 % ID/g
- Drug uptake (Pancreas [9]): 2.03 % ID/g
- Drug uptake (Kidney [10]): 8.07 % ID/g
- Drug uptake (Intestine [11]): 20.17 % ID/g
- Drug uptake (Heart [12]): 1.82 % ID/g
- Drug uptake (Spleen [13]): 3.75 % ID/g
- Drug uptake (Pancreas [14]): 1.33 % ID/g
- Drug uptake (Brain [15]): 0.37 % ID/g
- Drug uptake (Intestine [16]): 16.78 % ID/g
- Drug uptake (Intestine [17]): 2.59 % ID/g
- Drug uptake (Stomach [18]): 5.97 %ID
- Drug uptake (Liver [19]): 13.65 % ID/g
- Drug uptake (Stomach [20]): 3.51 %ID
- Ratio (Brain [21]): 11.9
- Drug uptake (Blood [22]): 2.59 % ID/g
- Drug uptake (Blood [23]): 2.14 % ID/g
- Drug uptake (Pancreas [24]): 1.1 % ID/g
- Drug uptake (Lung [25]): 3.28 % ID/g
- Drug uptake (Spleen [26]): 1.24 % ID/g
- Drug uptake (Liver [27]): 20.85 % ID/g
- Drug uptake (Stomach [28]): 1.86 %ID
- Drug uptake (Kidney [29]): 2.77 % ID/g
- Drug uptake (Brain [30]): 4.41 % ID/g
- Drug uptake (Lung [31]): 5.95 % ID/g
- Drug uptake (Liver [32]): 18.77 % ID/g
- Drug uptake (Heart [33]): 1.59 % ID/g
- Drug uptake (Pancreas [34]): 5.41 % ID/g
- Drug uptake (Kidney [35]): 4.69 % ID/g
- Drug uptake (Brain [36]): 2.14 % ID/g
- Drug uptake (Brain [37]): 0.82 % ID/g
- Drug uptake (Spleen [38]): 1.87 % ID/g
- Drug uptake (Blood [39]): 2.19 % ID/g
- Drug uptake (Liver [40]): 5.8 % ID/g
- Drug uptake (Heart [41]): 5.83 % ID/g
SMILES: COc1ccc2nc3cc([125I])ccc3c(OC)c2c1
